Consider 13 molecules from ChEMBL document CHEMBL4196123, “Discovery of an Orally Bioavailable Dual PI3K/mTOR Inhibitor Based on Sulfonyl-Substituted Morpholinopyrimidines” (ACS Med Chem Lett, 2018).

Structures are written as SMILES. Activity calls are given as the source filed them. The calls are words filed in the database; no cut-off is given here.

The subject of the first series is HT-29. The experiment in a line: Antitumor activity against human HT-29 cells harboring PIK3CA P449T mutant xenografted in Balb/c nu/nu mouse assessed as tumor growth inhibition at 15 mg/kg, po administered daily via gavage for 27 days relative to control. In kind it is functional. As to conditions: HT-29, po, 648 h, read-out: TGI. In a few lines:
(§1)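 Balb/c nu/nu mice carrying HT-29 xenografts were dosed by daily oral gavage for 27 days, starting when mean tumor size was about 240 mm³; vehicle group as control. Tumor volume estimated over time, and TGI calculated after 27 days. Mean ± SEM, n = 6. Dunnett's multiple comparison test.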
For `Nc1cc(C(F)(F)F)c(-c2cc(N3CCOCC3)nc(N3CCOCC3)n2)cn1` [BUPARLISIB], the inhibition in vivo at 15 mg/kg amounted to 39.4%.

The test system of another series is Mus musculus. The experiment in a line: Toxicity in Balb/c nu/nu mouse xenografted with human HT-29 cells harboring PIK3CA P449T mutant assessed as body weight loss at 60 mg/kg, po administered daily via gavage for 10 days relative to control. As to conditions: in vivo, 240 h.
For `Nc1cc(C(F)(F)F)c(-c2cc(N3CCOCC3)nc(N3CCOCC3)n2)cn1` [BUPARLISIB], the Activity is recorded as more than 25%.

For the next series, the system named is T47D. The experiment in a line: Antiproliferative activity against human T47D cells harboring PI3KCA H1047R mutant after 72 hrs by MTT assay. The format is functional, cell-based.
Conditions: not given
As for `CS(=O)(=O)C(F)c1cc(-c2cnc(N)cc2C(F)(F)F)nc(N2CCOCC2)n1` (stereo not given), the IC50 was found to be 1160 nM.
The same measure, in the same setting: the value for `C[C@H]1COCCN1c1nc(-c2cnc(N)cc2C(F)(F)F)cc(C(C)(C)S(C)(=O)=O)n1` was 175 nM.
Still for that read-out and setting: the value for `C[C@H]1COCCN1c1nc(-c2cnc(N)cc2F)cc(C(C)(C)S(C)(=O)=O)n1` was 33 nM.
Still for that read-out and setting: the value for `CS(=O)(=O)C1(c2cc(-c3cnc(N)cc3F)nc(N3CCOCC3)n2)CC1` was 62 nM.
With `CC(C)(c1cc(-c2cnc(N)cc2C(F)(F)F)nc(N2CCOCC2)n1)S(C)(=O)=O`, the IC50 worked out at 58 nM.
The same measure, in the same setting: to `CCS(=O)(=O)C1(c2cc(-c3cnc(N)cc3C(F)(F)F)nc(N3CCOCC3)n2)CC1` belongs 225 nM; to `CS(=O)(=O)C1(c2cc(-c3cnc(N)cc3C(F)(F)F)nc(N3CCOCC3)n2)CCC1`, 138 nM.
In the case of `CS(=O)(=O)C(F)(F)c1cc(-c2cnc(N)cc2C(F)(F)F)nc(N2CCOCC2)n1`, the IC50 is 513 nM.
Consider `Nc1cc(C(F)(F)F)c(-c2cc(C3(S(=O)(=O)c4ccccc4F)CC3)nc(N3CCOCC3)n2)cn1`, for which the IC50 came to 129 nM.
Still for that read-out and setting: the value for `C[C@H]1COCCN1c1nc(-c2cnc(N)cc2C(F)(F)F)cc(C2(S(C)(=O)=O)CCCC2)n1` was 139 nM; that for `Nc1cc(C(F)(F)F)c(-c2cc(N3CCOCC3)nc(N3CCOCC3)n2)cn1` [BUPARLISIB] was 286 nM.
Still for that read-out and setting: to `CC(C)(c1cc(-c2cnc(N)cc2C(F)(F)F)nc(N2CCOCC2)n1)S(=O)(=O)c1ccccc1` belongs 478 nM; to `Nc1cc(C(F)(F)F)c(-c2cc(C3(S(=O)(=O)c4cccc(F)c4)CC3)nc(N3CCOCC3)n2)cn1`, 242 nM.

Tested on in the next series: not listed separately
The experiment in a line: Intrinsic clearance in mouse liver microsomes at […] pretreated up to 45 mins followed by NADPH addition and measured by LC-MS/MS analysis. In kind it is ADME, microsome. As to conditions: read-out: CLH.
`C[C@H]1COCCN1c1nc(-c2cnc(N)cc2F)cc(C(C)(C)S(C)(=O)=O)n1`: the CLint scaled was in the range of 40 to 140 mL/min/kg.
Still for that read-out and setting: the value for `CS(=O)(=O)C1(c2cc(-c3cnc(N)cc3F)nc(N3CCOCC3)n2)CC1` was 40 to 140 mL/min/kg.
Same read-out and setting: to `Nc1cc(C(F)(F)F)c(-c2cc(N3CCOCC3)nc(N3CCOCC3)n2)cn1` [BUPARLISIB] belongs 151 mL/min/kg.

For another series, the target named is PI3-kinase p110-alpha/p85-alpha (Homo sapiens, UniProt P42336). The experiment in a line: Inhibition of recombinant human full length N-terminal His-tagged p110alpha/p85alpha expressed in baculovirus expression system using PIP2 as substrate measured after 1 hr by Alexa633 Tracer-based fluorescence polarization assay.
Sequence of PI3-kinase p110-alpha/p85-alpha (P27986 whole entry): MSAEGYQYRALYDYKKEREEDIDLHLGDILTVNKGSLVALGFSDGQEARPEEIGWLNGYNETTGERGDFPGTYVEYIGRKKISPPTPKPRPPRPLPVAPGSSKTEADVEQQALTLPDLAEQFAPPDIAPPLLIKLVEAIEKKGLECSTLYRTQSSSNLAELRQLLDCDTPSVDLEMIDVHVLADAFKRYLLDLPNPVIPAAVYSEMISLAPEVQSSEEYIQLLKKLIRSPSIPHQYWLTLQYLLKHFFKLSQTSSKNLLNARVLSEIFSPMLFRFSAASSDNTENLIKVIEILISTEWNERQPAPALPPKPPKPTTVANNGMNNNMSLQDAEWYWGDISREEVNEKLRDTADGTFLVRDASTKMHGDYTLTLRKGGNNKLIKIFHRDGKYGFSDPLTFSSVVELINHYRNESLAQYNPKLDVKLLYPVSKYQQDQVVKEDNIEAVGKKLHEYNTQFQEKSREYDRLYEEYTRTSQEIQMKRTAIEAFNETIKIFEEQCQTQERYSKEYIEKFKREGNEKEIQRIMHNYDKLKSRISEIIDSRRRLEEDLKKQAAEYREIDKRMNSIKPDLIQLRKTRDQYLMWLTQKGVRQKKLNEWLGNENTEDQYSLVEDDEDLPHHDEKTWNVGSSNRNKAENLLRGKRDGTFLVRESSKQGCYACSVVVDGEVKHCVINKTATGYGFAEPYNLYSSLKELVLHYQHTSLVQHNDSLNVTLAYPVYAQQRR
Sequence of PI3-kinase p110-alpha/p85-alpha (P42336 whole entry): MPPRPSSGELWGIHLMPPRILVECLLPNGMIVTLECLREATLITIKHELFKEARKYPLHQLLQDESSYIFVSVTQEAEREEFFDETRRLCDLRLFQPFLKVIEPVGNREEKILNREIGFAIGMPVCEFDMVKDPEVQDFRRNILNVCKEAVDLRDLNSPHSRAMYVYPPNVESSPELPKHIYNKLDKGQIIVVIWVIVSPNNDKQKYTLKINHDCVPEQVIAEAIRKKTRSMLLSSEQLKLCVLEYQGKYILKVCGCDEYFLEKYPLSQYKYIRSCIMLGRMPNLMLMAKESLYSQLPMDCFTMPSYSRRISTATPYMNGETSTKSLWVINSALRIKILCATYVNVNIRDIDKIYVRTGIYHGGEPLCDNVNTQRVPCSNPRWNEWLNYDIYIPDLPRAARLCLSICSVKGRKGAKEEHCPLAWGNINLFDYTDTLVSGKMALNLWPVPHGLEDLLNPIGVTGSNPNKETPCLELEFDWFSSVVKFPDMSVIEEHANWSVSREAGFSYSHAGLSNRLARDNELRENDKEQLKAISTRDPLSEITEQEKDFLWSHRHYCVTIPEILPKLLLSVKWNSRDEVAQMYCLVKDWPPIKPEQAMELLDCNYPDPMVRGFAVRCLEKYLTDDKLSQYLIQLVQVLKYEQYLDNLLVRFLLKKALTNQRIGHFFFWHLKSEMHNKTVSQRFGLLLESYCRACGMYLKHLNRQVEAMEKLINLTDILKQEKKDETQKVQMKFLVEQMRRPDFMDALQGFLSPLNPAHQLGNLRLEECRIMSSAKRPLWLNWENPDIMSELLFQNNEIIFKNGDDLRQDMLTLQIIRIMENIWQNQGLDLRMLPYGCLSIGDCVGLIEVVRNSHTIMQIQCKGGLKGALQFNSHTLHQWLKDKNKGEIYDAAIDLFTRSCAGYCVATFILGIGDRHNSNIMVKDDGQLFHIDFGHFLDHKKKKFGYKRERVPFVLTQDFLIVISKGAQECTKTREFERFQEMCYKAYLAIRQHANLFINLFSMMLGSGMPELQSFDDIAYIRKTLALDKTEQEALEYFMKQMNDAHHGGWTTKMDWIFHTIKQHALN
Conditions: not given
The procedure, abridged:
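PI3Kα enzyme inhibition; IC50 is the mean of duplicate measurements.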
In the case of `CS(=O)(=O)C(F)c1cc(-c2cnc(N)cc2C(F)(F)F)nc(N2CCOCC2)n1` (stereo not given), the IC50 is 56 nM.
As to `C[C@H]1COCCN1c1nc(-c2cnc(N)cc2F)cc(C(C)(C)S(C)(=O)=O)n1`, the IC50 was 20 nM.
In the case of `CS(=O)(=O)C1(c2cc(-c3cnc(N)cc3F)nc(N3CCOCC3)n2)CC1`, the IC50 amounted to 41 nM.
With `CS(=O)(=O)C1(c2cc(-c3cnc(N)cc3C(F)(F)F)nc(N3CCOCC3)n2)CCC1`, the IC50 is 15 nM.
Same read-out and setting: to `CS(=O)(=O)C(F)(F)c1cc(-c2cnc(N)cc2C(F)(F)F)nc(N2CCOCC2)n1` belongs 25 nM.
Same read-out and setting: to `Nc1cc(C(F)(F)F)c(-c2cc(C3(S(=O)(=O)c4ccccc4F)CC3)nc(N3CCOCC3)n2)cn1` belongs 7 nM.
Consider `C[C@H]1COCCN1c1nc(-c2cnc(N)cc2C(F)(F)F)cc(C2(S(C)(=O)=O)CCCC2)n1`, for which the IC50 came to 22 nM.
Still for that read-out and setting: the value for `CC(C)(c1cc(-c2cnc(N)cc2C(F)(F)F)nc(N2CCOCC2)n1)S(=O)(=O)c1ccccc1` was 9 nM; that for `Nc1cc(C(F)(F)F)c(-c2cc(C3(S(=O)(=O)c4cccc(F)c4)CC3)nc(N3CCOCC3)n2)cn1` was 14 nM.

The next series deals with Serine/threonine-protein kinase ATR (Homo sapiens) (UniProt Q13535). The experiment in a line: Inhibition of ATR in human HT-29 cells assessed as reduction in camptothecin-induced Chk1 phosphorylation at Ser345 residue up to 10 uM pretreated for 1 hr followed by camptothecin addition. In kind it is cell-based.
Sequence of Serine/threonine-protein kinase ATR (Homo sapiens) (Q13535 whole entry, looked up): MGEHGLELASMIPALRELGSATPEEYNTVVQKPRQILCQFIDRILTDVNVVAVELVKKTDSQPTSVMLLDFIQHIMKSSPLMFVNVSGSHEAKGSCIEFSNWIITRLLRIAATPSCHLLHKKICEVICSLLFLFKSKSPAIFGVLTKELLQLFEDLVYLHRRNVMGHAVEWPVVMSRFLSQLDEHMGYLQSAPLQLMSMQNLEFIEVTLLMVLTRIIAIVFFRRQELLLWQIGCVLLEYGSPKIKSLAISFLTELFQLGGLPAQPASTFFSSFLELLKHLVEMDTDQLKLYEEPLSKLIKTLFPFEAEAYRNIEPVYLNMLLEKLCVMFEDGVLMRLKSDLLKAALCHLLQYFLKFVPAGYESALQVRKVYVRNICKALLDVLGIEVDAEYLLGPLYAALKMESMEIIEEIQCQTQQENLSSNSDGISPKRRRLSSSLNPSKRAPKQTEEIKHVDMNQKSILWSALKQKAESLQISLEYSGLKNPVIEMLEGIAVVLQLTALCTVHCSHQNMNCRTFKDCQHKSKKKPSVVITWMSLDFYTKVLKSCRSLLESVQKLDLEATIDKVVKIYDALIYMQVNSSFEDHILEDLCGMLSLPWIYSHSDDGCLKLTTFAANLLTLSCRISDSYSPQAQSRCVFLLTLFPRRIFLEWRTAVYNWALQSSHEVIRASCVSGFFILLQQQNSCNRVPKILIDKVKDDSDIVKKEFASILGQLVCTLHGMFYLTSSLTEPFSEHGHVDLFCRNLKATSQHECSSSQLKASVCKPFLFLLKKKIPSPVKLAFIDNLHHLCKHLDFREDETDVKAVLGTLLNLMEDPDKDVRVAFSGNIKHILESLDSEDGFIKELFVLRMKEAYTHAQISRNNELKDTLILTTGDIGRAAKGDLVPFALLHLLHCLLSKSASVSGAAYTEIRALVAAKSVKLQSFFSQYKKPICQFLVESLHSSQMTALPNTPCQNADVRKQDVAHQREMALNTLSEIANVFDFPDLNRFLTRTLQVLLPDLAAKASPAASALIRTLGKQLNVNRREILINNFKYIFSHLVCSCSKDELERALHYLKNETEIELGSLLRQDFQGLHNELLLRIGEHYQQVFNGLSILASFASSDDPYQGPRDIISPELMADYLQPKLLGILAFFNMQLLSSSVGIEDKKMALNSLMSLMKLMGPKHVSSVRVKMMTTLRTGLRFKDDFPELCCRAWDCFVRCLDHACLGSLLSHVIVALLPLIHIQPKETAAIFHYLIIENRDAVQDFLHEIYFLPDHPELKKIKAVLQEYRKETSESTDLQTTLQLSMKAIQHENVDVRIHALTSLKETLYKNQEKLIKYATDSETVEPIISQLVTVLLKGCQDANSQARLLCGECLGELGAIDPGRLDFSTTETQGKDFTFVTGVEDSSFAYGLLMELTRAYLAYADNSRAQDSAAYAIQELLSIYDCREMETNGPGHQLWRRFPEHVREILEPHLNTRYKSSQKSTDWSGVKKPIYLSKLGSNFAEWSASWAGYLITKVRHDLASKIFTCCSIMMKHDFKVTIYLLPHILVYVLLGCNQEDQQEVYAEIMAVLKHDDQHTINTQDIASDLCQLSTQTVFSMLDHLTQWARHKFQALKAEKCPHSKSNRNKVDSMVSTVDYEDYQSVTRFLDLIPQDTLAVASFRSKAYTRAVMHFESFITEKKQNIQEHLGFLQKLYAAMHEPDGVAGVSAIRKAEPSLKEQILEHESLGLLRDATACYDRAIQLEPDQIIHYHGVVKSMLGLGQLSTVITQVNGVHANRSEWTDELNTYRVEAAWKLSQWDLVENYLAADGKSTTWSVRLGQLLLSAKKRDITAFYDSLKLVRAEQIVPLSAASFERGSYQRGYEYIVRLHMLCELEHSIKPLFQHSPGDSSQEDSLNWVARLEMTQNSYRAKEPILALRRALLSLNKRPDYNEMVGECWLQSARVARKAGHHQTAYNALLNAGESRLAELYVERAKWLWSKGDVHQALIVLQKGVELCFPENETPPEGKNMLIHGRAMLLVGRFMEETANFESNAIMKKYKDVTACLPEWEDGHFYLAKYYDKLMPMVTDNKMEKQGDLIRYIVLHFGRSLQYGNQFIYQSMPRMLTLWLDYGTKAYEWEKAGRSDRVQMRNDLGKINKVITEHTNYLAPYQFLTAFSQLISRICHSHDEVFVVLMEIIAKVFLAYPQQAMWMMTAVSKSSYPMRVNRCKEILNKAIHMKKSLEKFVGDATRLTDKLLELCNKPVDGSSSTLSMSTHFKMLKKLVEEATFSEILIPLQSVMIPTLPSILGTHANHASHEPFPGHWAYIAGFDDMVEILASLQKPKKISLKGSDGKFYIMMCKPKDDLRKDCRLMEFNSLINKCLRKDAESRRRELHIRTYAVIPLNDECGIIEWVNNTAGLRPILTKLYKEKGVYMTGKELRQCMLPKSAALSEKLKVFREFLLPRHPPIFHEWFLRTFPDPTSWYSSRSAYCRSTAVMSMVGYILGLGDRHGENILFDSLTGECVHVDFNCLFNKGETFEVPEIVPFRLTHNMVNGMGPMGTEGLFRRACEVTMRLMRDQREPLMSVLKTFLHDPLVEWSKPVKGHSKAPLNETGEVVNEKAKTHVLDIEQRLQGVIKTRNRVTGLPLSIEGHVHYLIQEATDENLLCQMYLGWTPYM
Conditions: not given
In a few lines:
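HT-29 cells were pretreated with compound for 1 h, then exposed to camptothecin to induce DNA damage. ATR activity was read as phosphorylation of its substrate Chk1, with total Chk1 and β-actin as internal controls. […] served as reference inhibitor.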
Take `Nc1cc(C(F)(F)F)c(-c2cc(N3CCOCC3)nc(N3CCOCC3)n2)cn1` [BUPARLISIB]: the inhibition entry was “inactive”.

For the next series, the system named is HT-29. The experiment in a line: Antitumor activity against human HT-29 cells harboring PIK3CA P449T mutant xenografted in Balb/c nu/nu mouse assessed as tumor growth inhibition at 30 mg/kg, po administered daily via gavage for 27 days relative to control. In kind it is functional. As to conditions: HT-29, po, 648 h, read-out: TGI. The procedure, abridged:
as §1
With `Nc1cc(C(F)(F)F)c(-c2cc(N3CCOCC3)nc(N3CCOCC3)n2)cn1` [BUPARLISIB], the inhibition in vivo at 30 mg/kg is 55.7%.

For a further series, the system named is MCF7. The experiment in a line: Antiproliferative activity against human MCF7 cells harboring PIK3CA E545K mutant after 72 hrs by MTT assay. In kind it is functional, cell-based. As to conditions: MCF7, 72 h.
The molecule `CS(=O)(=O)C(F)c1cc(-c2cnc(N)cc2C(F)(F)F)nc(N2CCOCC2)n1` (stereo not given) showed an IC50 of 1140 nM.
In the case of `C[C@H]1COCCN1c1nc(-c2cnc(N)cc2C(F)(F)F)cc(C(C)(C)S(C)(=O)=O)n1`, the IC50 came out at 214 nM.
The same measure, in the same setting: the value for `C[C@H]1COCCN1c1nc(-c2cnc(N)cc2F)cc(C(C)(C)S(C)(=O)=O)n1` was 15 nM; that for `CS(=O)(=O)C1(c2cc(-c3cnc(N)cc3F)nc(N3CCOCC3)n2)CC1` was 27 nM; that for `CC(C)(c1cc(-c2cnc(N)cc2C(F)(F)F)nc(N2CCOCC2)n1)S(C)(=O)=O` was 224 nM.
`CCS(=O)(=O)C1(c2cc(-c3cnc(N)cc3C(F)(F)F)nc(N3CCOCC3)n2)CC1` displayed a half-maximal inhibitory concentration (IC50) of 295 nM.
`CS(=O)(=O)C1(c2cc(-c3cnc(N)cc3C(F)(F)F)nc(N3CCOCC3)n2)CCC1` came in with an IC50 of 134 nM.
The molecule `CS(=O)(=O)C(F)(F)c1cc(-c2cnc(N)cc2C(F)(F)F)nc(N2CCOCC2)n1` came in with an IC50 of 408 nM.
Still for that read-out and setting: to `Nc1cc(C(F)(F)F)c(-c2cc(C3(S(=O)(=O)c4ccccc4F)CC3)nc(N3CCOCC3)n2)cn1` belongs 184 nM.
Same read-out and setting: the value for `C[C@H]1COCCN1c1nc(-c2cnc(N)cc2C(F)(F)F)cc(C2(S(C)(=O)=O)CCCC2)n1` was 159 nM; that for `Nc1cc(C(F)(F)F)c(-c2cc(N3CCOCC3)nc(N3CCOCC3)n2)cn1` [BUPARLISIB] was 206 nM.
Still for that read-out and setting: the value for `CC(C)(c1cc(-c2cnc(N)cc2C(F)(F)F)nc(N2CCOCC2)n1)S(=O)(=O)c1ccccc1` was 897 nM; that for `Nc1cc(C(F)(F)F)c(-c2cc(C3(S(=O)(=O)c4cccc(F)c4)CC3)nc(N3CCOCC3)n2)cn1` was 286 nM.

Tested on in the next series: not listed separately
Nature of the series: Intrinsic clearance in human liver microsomes at […] pretreated up to 45 mins followed by NADPH addition and measured by LC-MS/MS analysis. In kind it is ADME, microsome. As to conditions: read-out: CLH.
With `C[C@H]1COCCN1c1nc(-c2cnc(N)cc2F)cc(C(C)(C)S(C)(=O)=O)n1`, the CLint scaled was in the range of 5 to 16 mL/min/kg.
Consider `CS(=O)(=O)C1(c2cc(-c3cnc(N)cc3F)nc(N3CCOCC3)n2)CC1`, for which the CLint scaled was in the range of 5 to 16 mL/min/kg.
As for `Nc1cc(C(F)(F)F)c(-c2cc(N3CCOCC3)nc(N3CCOCC3)n2)cn1` [BUPARLISIB], the CLint scaled was 10.9 mL/min/kg.

The next series concerns HT-29. The experiment in a line: Cell cycle arrest in human HT-29 cells assessed as accumulation at G2/M phase at 0.111 to 3 uM after 24 hrs by propidium iodide staining based flow cytometry.
Conditions: not given
In kind it is functional.
Consider `Nc1cc(C(F)(F)F)c(-c2cc(N3CCOCC3)nc(N3CCOCC3)n2)cn1` [BUPARLISIB], for which the outcome was Active.

Tested on in a further series: not listed separately
Nature of the series: Inhibition of PI3K in human PC3 cells assessed as reduction in AKT phosphorylation at Ser473 measured after 2 hrs by fluorescence assay. As to conditions: PC-3, 2 h. In kind it is cell-based.
With `CS(=O)(=O)C(F)c1cc(-c2cnc(N)cc2C(F)(F)F)nc(N2CCOCC2)n1` (stereo not given), the IC50 was 2450 nM.
Same read-out and setting: to `C[C@H]1COCCN1c1nc(-c2cnc(N)cc2C(F)(F)F)cc(C(C)(C)S(C)(=O)=O)n1` belongs 306 nM; to `C[C@H]1COCCN1c1nc(-c2cnc(N)cc2F)cc(C(C)(C)S(C)(=O)=O)n1`, 121 nM; to `CS(=O)(=O)C1(c2cc(-c3cnc(N)cc3F)nc(N3CCOCC3)n2)CC1`, 369 nM.
Still for that read-out and setting: to `CC(C)(c1cc(-c2cnc(N)cc2C(F)(F)F)nc(N2CCOCC2)n1)S(C)(=O)=O` belongs 312 nM.
Still for that read-out and setting: to `CCS(=O)(=O)C1(c2cc(-c3cnc(N)cc3C(F)(F)F)nc(N3CCOCC3)n2)CC1` belongs 301 nM; to `CS(=O)(=O)C1(c2cc(-c3cnc(N)cc3C(F)(F)F)nc(N3CCOCC3)n2)CCC1`, 248 nM.
On to `CS(=O)(=O)C(F)(F)c1cc(-c2cnc(N)cc2C(F)(F)F)nc(N2CCOCC2)n1`, for which the IC50 was 846 nM.
Still for that read-out and setting: to `Nc1cc(C(F)(F)F)c(-c2cc(C3(S(=O)(=O)c4ccccc4F)CC3)nc(N3CCOCC3)n2)cn1` belongs 367 nM; to `C[C@H]1COCCN1c1nc(-c2cnc(N)cc2C(F)(F)F)cc(C2(S(C)(=O)=O)CCCC2)n1`, 674 nM; to `Nc1cc(C(F)(F)F)c(-c2cc(N3CCOCC3)nc(N3CCOCC3)n2)cn1` [BUPARLISIB], 365 nM.
Same read-out and setting: the value for `CC(C)(c1cc(-c2cnc(N)cc2C(F)(F)F)nc(N2CCOCC2)n1)S(=O)(=O)c1ccccc1` was 1550 nM; that for `Nc1cc(C(F)(F)F)c(-c2cc(C3(S(=O)(=O)c4cccc(F)c4)CC3)nc(N3CCOCC3)n2)cn1` was 606 nM.

Another series deals with HUVEC. Nature of the series: Cytotoxicity against HUVEC after 72 hrs by MTT assay. In kind it is cell-based. As to conditions: Homo sapiens.
Consider `Nc1cc(C(F)(F)F)c(-c2cc(N3CCOCC3)nc(N3CCOCC3)n2)cn1` [BUPARLISIB], for which the IC50 was determined as 886 nM.
